pIC50: −log10 of the molar value. Activity calls are given as the source filed them.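 Rule for the calls: active = inhibition of 30% or more at any tested concentration; inactive = the rest.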
Biological target: M17 leucyl aminopeptidase (Plasmodium falciparum 3D7)
Experiment: PfM17LAP leucine aminopeptidase inhibitors, dose response, biochemical, QFRET, set 3 (AID 602309)
Details: purified rPfM17LAP, H-Leu-NHMec fluorogenic cleavage
Procedure, shortened: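 Measured by: fluorescence at 370/460 nm; material: purified recombinant Plasmodium falciparum M17 leucine aminopeptidase (rPFM17LAP); amount: rPFM17LAP enzyme at 5 µg/mL final; benchmarks: full reaction wells versus no-enzyme background wells; doses: 10-point twofold dilution series, 100 down to 0.2 µM; timing: enzyme reaction 90 min at room temperature; also added: H-Leu-NHMec substrate, 0.1 mM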

pIC50	Compound
5.64	CCC(C)Oc1ccc(CC(=O)NO)cc1 (stereo not drawn)
5.67	CCCCOc1ccc(C(C)C(=O)NO)cc1 (stereo not drawn)
5.86	CCCOc1ccc(CC(=O)NO)cc1
5.65	CCCCOc1cccc(CC(=O)NO)c1
4.33	O=C(NO)c1ccc2ccccc2c1

Same assay, conditions: purified rPfM17LAP, H-Leu-NHMec fluorogenic cleavage; at 100 µM (top of the series)

inhibition	Compound
inactive	CN(C)CCOc1ccc(CC(=O)O)cc1
inactive	CCCCOc1ccc(C(C)(C)C(=O)O)cc1
inactive	CCCCOc1cccc(CC(=O)OC)c1
inactive	CCCCOc1ccc(CN(O)C(C)=O)cc1
inactive	CCCCOc1ccc(CN(O)C(=O)c2ccccc2)cc1
inactive	CCCCOc1ccc(C(C)(C)C(=O)NO)cc1

The next lines start with the compound.

Compound	inhibition
CCCOc1ccc(CC(=O)O)cc1	inactive
CCCCOc1ccc(C(C)C(=O)OC)cc1 (stereo not drawn)	inactive
